{"source": "paper PMC4478078", "about": "(Biochemistry, 2015)", "key": {"HO2tail(C265A)^R [1]": {"test_system": "HO2tail(C265A)^R", "assay": "Pyridine hemochrome assay of bound heme, HO2tail", "assay_type": "binding, human", "conditions": "after excess Fe^3+-heme and removal of unbound heme", "in_short": "(§1)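 Protein was reduced with a 25-fold molar excess of TCEP for 1 h anaerobically, desalted into anaerobic 50 mM Tris pH 8.0, 50 mM KCl, then incubated 1 h with excess Fe3+-heme (5-fold molar excess in the general method). The heme stock contained 15% DMSO and 0.1 M NaOH, was filtered and quantified at 385 nm. Unbound heme was removed on a desalting column. Bound heme was measured by pyridine hemochrome (Δε556 28.32 mM−1 cm−1).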"}, "HO2tail(C265A/C282A)^R": {"test_system": "HO2tail(C265A/C282A)^R", "assay": "Heme binding to HO2tail", "design": "species or system human", "conditions": "data not shown"}, "HO2 tail at Cys265": {"test_system": "HO2 tail at Cys265", "assay": "Calculated dissociation equilibrium constant, HO2 tail at Cys265", "assay_type": "binding, human"}, "[2]": {"target": "T1, HO2core (human HO2 residues 1–248) (Homo sapiens, UniProt P30519)", "T1 sequence (P30519 1-248)": "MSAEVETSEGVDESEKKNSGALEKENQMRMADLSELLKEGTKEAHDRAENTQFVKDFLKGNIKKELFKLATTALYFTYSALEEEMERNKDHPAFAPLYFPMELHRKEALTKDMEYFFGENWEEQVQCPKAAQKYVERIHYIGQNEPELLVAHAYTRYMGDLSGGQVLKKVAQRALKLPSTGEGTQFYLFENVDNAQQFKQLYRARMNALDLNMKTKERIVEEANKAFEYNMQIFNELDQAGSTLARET", "assay": "Fe^3+-heme difference titration with HO2core", "assay_type": "binding", "conditions": "read-out: Kd (titrations); 2 μM HO2core; 50 mM Tris pH 8.0, 50 mM KCl, 20 °C, anaerobic; quadratic fit"}, "HO2tail(C265A)^R [3]": {"test_system": "HO2tail(C265A)^R", "assay": "Fe^3+-heme off rate, apo-H64Y/V68F-myoglobin assay, HO2tail", "assay_type": "binding, human", "conditions": "2 μM heme-bound protein, 20 μM apo-H64Y/V68F-myoglobin, 20 °C", "in_short": "(§2)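 Disulfide-reduced (TCEP) heme-loaded protein, freed of unbound heme, at 2 μM was mixed with 20 μM apo-H64Y/V68F-myoglobin in 50 mM Tris pH 8.0, 50 mM KCl. Apomyoglobin was prepared by methyl ethyl ketone extraction, dialysed against Tris pH 7.4 with 150 mM KCl, and quantified at 280 nm. Spectra were recorded over time at 20 °C, following the absorbance rise at 600 from heme scavenging.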"}, "HO2sol^R [4]": {"target": "T2, HO2sol^R (Homo sapiens, UniProt P30519)", "T2 sequence (P30519 1-288)": "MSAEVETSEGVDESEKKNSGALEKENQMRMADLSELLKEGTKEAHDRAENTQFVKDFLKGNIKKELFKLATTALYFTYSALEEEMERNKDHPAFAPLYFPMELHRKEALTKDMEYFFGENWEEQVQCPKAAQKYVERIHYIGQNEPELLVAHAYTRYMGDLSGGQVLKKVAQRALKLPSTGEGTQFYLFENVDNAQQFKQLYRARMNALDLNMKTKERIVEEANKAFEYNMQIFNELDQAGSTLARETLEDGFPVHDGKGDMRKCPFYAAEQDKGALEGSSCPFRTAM", "assay": "Pyridine hemochrome assay of bound heme, HO2sol^R", "assay_type": "binding", "conditions": "after 5-fold excess Fe^3+-heme and removal of unbound heme", "in_short": "as §1"}, "HO2core": {"target": "T3, HO2core (Homo sapiens, UniProt P30519)", "T3 sequence (P30519 1-248)": "T1 sequence (P30519 1-248)", "assay": "Fe^3+-heme on rate, anaerobic stopped flow, HO2core", "assay_type": "binding", "in_short": "(§3)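 Apoprotein at various concentrations was mixed with Fe3+-heme in 50 mM Tris pH 8.0, 50 mM KCl by stopped-flow inside an anaerobic chamber, 1 cm path, 20 °C, 406 nm. Each kobs is the mean of 5–7 traces fit to a single exponential. Eq 1 fit of kobs versus apoprotein concentration gave k2/k1 and kcoord, with k′heme ≈ kcoord/(k2/k1). Kd is the myoglobin-assay off rate divided by k′heme.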"}, "[5]": {"test_system": "HO2sol^R (human HO2 residues 1–288, disulfide-reduced)", "assay": "Fe^3+-heme off rate, apo-H64Y/V68F-myoglobin assay, HO2sol^R", "assay_type": "binding", "conditions": "double-exponential, 20 °C", "in_short": "as §2"}, "HO2tail(C282A)^R [6]": {"target": "T4, HO2tail(C282A)^R (Homo sapiens, UniProt P30519, C282A)", "T4 sequence (P30519 213-288 C282A)": "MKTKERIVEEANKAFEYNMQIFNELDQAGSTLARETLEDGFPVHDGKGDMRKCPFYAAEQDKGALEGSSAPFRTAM", "assay": "Fe^3+-heme on rate, anaerobic stopped flow, HO2tail", "assay_type": "binding", "in_short": "as §3"}, "[7]": {"test_system": "HRI (heme-regulated eukaryotic initiation factor 2α kinase)", "conditions": "cited from earlier work"}, "[8]": {"target": "T5, HO2tail(C265A)^R (human HO2 residues 213–288, disulfide-reduced) (Homo sapiens, UniProt P30519, C265A)", "T5 sequence (P30519 213-288 C265A)": "T4 sequence (P30519 213-288 C282A) with C53A, A70C", "assay": "Fe^3+-heme difference titration with HO2tail", "assay_type": "binding", "conditions": "read-out: Kd (titrations); 6 μM HO2tail(C265A)^R; 50 mM Tris pH 8.0, 50 mM KCl, 20 °C, anaerobic"}, "HO2sol^R [9]": {"target": "T2, HO2sol^R", "assay": "Fe^3+-heme on rate, anaerobic stopped flow, HO2sol^R", "conditions": "406 nm, 20 °C, per observable binding site (two per monomer)", "in_short": "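TCEP-reduced apoprotein at various concentrations was mixed with Fe3+-heme in anaerobic 50 mM Tris pH 8.0, 50 mM KCl by stopped-flow within an anaerobic chamber at 20 °C, monitored at 406 nm. Each kobs is an average of 5–7 traces fit to a single exponential. kobs was plotted against the concentration of observable binding sites and fit to eq 1; k′heme ≈ kcoord/(k2/k1).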"}, "HO2tail^R [10]": {"test_system": "HO2tail^R", "assay": "Fe^3+-heme off rate, apo-H64Y/V68F-myoglobin assay, HO2tail^R", "assay_type": "binding, human", "conditions": "double-exponential, 20 °C", "in_short": "as §2"}, "HO2tail(C282A)^R [11]": {"target": "T4, HO2tail(C282A)^R", "assay": "Fe^3+-heme off rate, apo-H64Y/V68F-myoglobin assay, HO2tail", "assay_type": "binding", "conditions": "2 μM heme-bound protein, 20 μM apo-H64Y/V68F-myoglobin, 20 °C", "in_short": "as §2"}, "HO2tail(C282A)^R [12]": {"target": "T4, HO2tail(C282A)^R", "assay": "Pyridine hemochrome assay of bound heme, HO2tail", "assay_type": "binding", "conditions": "after excess Fe^3+-heme and removal of unbound heme", "in_short": "as §1"}, "[13]": {"target": "T6, HO2tail(C282A)^R (human HO2 residues 213–288, disulfide-reduced) (Homo sapiens, UniProt P30519, C282A)", "T6 sequence (P30519 213-288 C282A)": "T4 sequence (P30519 213-288 C282A)", "assay": "Fe^3+-heme difference titration with HO2tail", "assay_type": "binding", "conditions": "read-out: Kd (titrations); 10 μM HO2tail(C282A)^R; 50 mM Tris pH 8.0, 50 mM KCl, 20 °C, anaerobic"}, "HO2tail^R [14]": {"test_system": "HO2tail^R", "assay": "Pyridine hemochrome assay of bound heme, HO2tail^R", "assay_type": "binding, human", "conditions": "after 5-fold excess Fe^3+-heme and removal of unbound heme", "in_short": "as §1"}, "[15]": {"conditions": "fit of eq 1 to kobs vs apoprotein concentration"}, "[16]": {"conditions": "read-out: Kd (k-heme/k′heme), calculated from off and on rates"}}, "note": "Numbering of substitutions follows the chain as printed."}
{"smiles": "C=CC1=C(C)c2cc3[n-]c(cc4[n-]c(cc5nc(cc1n2)C(C)=C5C=C)c(C)c4CCC(=O)O)c(CCC(=O)O)c3C.[Fe+2]", "note": "[Fe^3+-heme]", "values": [{"measurement": "heme bound per monomer of protein", "setting": "HO2tail(C265A)^R [1]", "result": "0.74 ± 0.03 heme per monomer of protein"}, {"measurement": "Fe^3+-heme binding (in words)", "setting": "HO2tail(C265A/C282A)^R", "result": "did not bind"}, {"measurement": "difference in binding affinity between the sites (core His45 vs tail Cys265)", "setting": "HO2 tail at Cys265; Fe^3+-heme difference titrations", "result": "~ 6 fold"}, {"measurement": "difference in binding affinity between the sites (core His45 vs tail Cys265)", "setting": "HO2 tail at Cys265; kinetic experiments", "result": "2–5 fold"}, {"measurement": "Kd", "setting": "[2]", "result": "14 ± 4", "unit": "nM"}, {"measurement": "k-heme (off rate)", "setting": "HO2tail(C265A)^R [3]", "result": "0.0055 ± 0.0005", "unit": "s⁻¹"}, {"measurement": "hemes bound per monomer of protein", "setting": "HO2sol^R [4]", "result": "2.1 ± 0.1 hemes per monomer of protein"}, {"measurement": "k′heme (apparent second-order rate constant, kcoord/(k2/k1))", "setting": "HO2core; 406 nm, 20 °C, anaerobic", "result": "6.4e+06", "unit": "M⁻¹ s⁻¹"}, {"measurement": "k2/k1", "setting": "HO2core; [15]", "result": "14.1 ± 0.3", "unit": "µM"}, {"measurement": "kcoord", "setting": "HO2core; [15]", "result": "91 ± 1", "unit": "s⁻¹"}, {"measurement": "Kd", "setting": "HO2core; [16]", "result": 0.2, "unit": "nM"}, {"measurement": "k-heme (off rate), fast phase", "setting": "[5]; fast phase, assigned to Cys265", "result": "0.0031 ± 0.0002", "unit": "s⁻¹"}, {"measurement": "k-heme (off rate), slow phase", "setting": "[5]; slow phase, assigned to His45 at the core", "result": "0.00054 ± 0.00006", "unit": "s⁻¹"}, {"measurement": "k′heme (apparent second-order rate constant, kcoord/(k2/k1))", "setting": "HO2tail(C282A)^R [6]; 406 nm, 20 °C, anaerobic", "result": "7.6e+06", "unit": "M⁻¹ s⁻¹"}, {"measurement": "k2/k1", "setting": "HO2tail(C282A)^R [6]; [15]", "result": "14 ± 4", "unit": "µM"}, {"measurement": "kcoord", "setting": "HO2tail(C282A)^R [6]; [15]", "result": "110 ± 10", "unit": "s⁻¹"}, {"measurement": "Kd", "setting": "HO2tail(C282A)^R [6]; [16]", "result": 0.3, "unit": "nM"}, {"measurement": "off rate", "setting": "[7]", "result": 0.0015, "unit": "s⁻¹"}, {"measurement": "Kd", "setting": "[8]", "result": "900 ± 300", "unit": "nM"}, {"measurement": "k′heme (apparent second-order rate constant, kcoord/(k2/k1))", "setting": "HO2sol^R [9]", "result": "6.9e+06", "unit": "M⁻¹ s⁻¹"}, {"measurement": "k-heme (off rate), fast phase", "setting": "HO2tail^R [10]; fast phase, assigned to Cys282", "result": "0.0086 ± 0.003", "unit": "s⁻¹"}, {"measurement": "k-heme (off rate), slow phase", "setting": "HO2tail^R [10]; slow phase, assigned to Cys265", "result": "0.0023 ± 0.0004", "unit": "s⁻¹"}, {"measurement": "k-heme (off rate)", "setting": "HO2tail(C282A)^R [11]", "result": "0.0023 ± 0.0001", "unit": "s⁻¹"}, {"measurement": "heme bound per monomer of protein", "setting": "HO2tail(C282A)^R [12]", "result": "0.8 ± 0.2 heme per monomer of protein"}, {"measurement": "Kd", "setting": "[13]", "result": "90 ± 30", "unit": "nM"}, {"measurement": "hemes bound per monomer of protein", "setting": "HO2tail^R [14]", "result": "1.4 ± 0.3 hemes per monomer of protein"}]}
